# Experiments:
# Rattus norvegicus [1] = assay: Effect on in vivo accumulation of […] was measured in rat corpus striatum at 48(Micromol/kg) dose; assay type: functional
# In short: (§1)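 Rats not pretreated with reserpine received test drug (hydrochloride or hydrobromide salt) sc in the neck region 60 min before death. NSD 1015 decarboxylase inhibitor (100 mg/kg, i.e., 573 μmol/kg, ip) was given 30 min before decapitation. Brain was dissected on ice. Tissue was homogenized in 0.1 M perchloric acid with α-methyl-DOPA internal standard. Analytes were quantified by ion-pair reversed-phase HPLC-electrochemical detection. Values are means ± SEM, n = 3-7 per treated group.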
# Rattus norvegicus [2] = assay: Effect on in vivo accumulation of DOPA was measured in rat corpus striatum at 48(Micromol/kg) dose; assay type: functional; in short: as §1
# Rattus norvegicus [3] = assay: Effect on in vivo accumulation of dopamine(DA) was measured in rat limbic system at 48(Micromol/kg) dose; assay type: functional
# In short: (§2)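 Non-reserpinized rats got the test drug sc in the neck (5 mL/kg) 60 min before death, and NSD 1015 (573 µmol/kg ip) 30 min before death. After decapitation, the limbic system was dissected on ice, frozen and homogenized in 0.1 M perchloric acid with α-methyl-DOPA internal standard. DA was measured by ion-pair reversed-phase HPLC with electrochemical detection. Data are mean ± SEM (controls n=17-19, treated 3-7), analysed by ANOVA/Dunnett.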
# Rattus norvegicus [4] = assay: Effect on in vivo accumulation of DOPA was measured in rat limbic system at 48(Micromol/kg) dose; assay type: functional; in short: as §1
# Rattus norvegicus [5] = assay: Effect on in vivo accumulation of 5-HTP was measured in rat corpus striatum at 48(umol/kg) dose; assay type: functional; in short: as §1
# Rattus norvegicus [6] = assay: Effect on in vivo accumulation of 5-HTP was measured in rat limbic system at 48(Micromol/kg) dose; assay type: functional; in short: as §1
# Rattus norvegicus [7] = assay: Effect on in vivo accumulation of dopamine(DA) was measured in rat limbic system at 50(Micromol/kg) dose; assay type: functional; in short: as §2
# Rattus norvegicus [8] = assay: Effect on in vivo accumulation of 5-HTP was measured in rat corpus striatum at 50(umol/kg) dose; assay type: functional; in short: as §1
# [9] = biological target: T1, 5-hydroxytryptamine receptor 1A (Rattus norvegicus, UniProt P19327); assay: (§3) In vitro Inhibitory activity tested at 5-hydroxytryptamine 1A receptor binding site in rat; assay type: functional
# T1 sequence (P19327 whole entry): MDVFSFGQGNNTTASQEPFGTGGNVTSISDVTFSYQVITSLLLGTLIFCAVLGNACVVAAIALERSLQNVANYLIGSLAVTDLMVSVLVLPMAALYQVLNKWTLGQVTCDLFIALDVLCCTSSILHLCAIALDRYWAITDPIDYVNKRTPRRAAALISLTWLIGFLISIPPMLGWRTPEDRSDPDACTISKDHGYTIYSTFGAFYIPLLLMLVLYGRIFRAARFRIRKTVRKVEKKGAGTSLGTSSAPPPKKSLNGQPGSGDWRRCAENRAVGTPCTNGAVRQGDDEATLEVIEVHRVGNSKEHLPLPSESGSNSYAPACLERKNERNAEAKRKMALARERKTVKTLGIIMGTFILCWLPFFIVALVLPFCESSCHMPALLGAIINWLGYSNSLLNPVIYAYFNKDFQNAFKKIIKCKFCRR
# In short: (§4)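 Competition binding used rat brain membranes washed in 50 mM Tris-HCl pH 7.4, preincubated 10 min at 37 °C to remove 5-HT, and used at 10 mg wet tissue/mL. Assay: 1 nM [3H]-8-OH-DPAT, 3 mM CaCl2, 100 µM pargyline, 15 min at 37 °C, then filtration on PEI-treated filters. Nonspecific binding was set with 10 µM 5-HT. IC50 came from four-parameter logistic regression, mean ± SEM of N experiments.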
# Rattus norvegicus [10] = assay: Effect on in vivo accumulation of DOPA was measured in rat limbic system at 50(Micromol/kg) dose; assay type: functional; in short: as §1
# Rattus norvegicus [11] = assay: Effect on in vivo accumulation of DOPA was measured in rat corpus striatum at 50(Micromol/kg) dose; assay type: functional; in short: as §1
# Rattus norvegicus [12] = assay: Effect on in vivo accumulation of […] was measured in rat corpus striatum at 50(Micromol/kg) dose; assay type: functional; in short: as §1
# Rattus norvegicus [13] = assay: Effect on in vivo accumulation of 5-HTP was measured in rat limbic system at 50(Micromol/kg) dose; assay type: functional; in short: as §1
# Rattus norvegicus [14] = assay: Effect on in vivo accumulation of […] was measured in rat corpus striatum at 66(Micromol/kg) dose; assay type: functional; in short: as §1
# Rattus norvegicus [15] = assay: Effect on in vivo accumulation of 5-HTP was measured in rat corpus striatum at 66(umol/kg) dose; assay type: functional; in short: as §1
# Rattus norvegicus [16] = assay: Effect on in vivo accumulation of DOPA was measured in rat limbic system at 66(Micromol/kg) dose; assay type: functional; in short: as §1
# Rattus norvegicus [17] = assay: Effect on in vivo accumulation of dopamine(DA) was measured in rat limbic system at 66(Micromol/kg) dose; assay type: functional; in short: as §2
# Rattus norvegicus [18] = assay: Effect on in vivo accumulation of DOPA was measured in rat corpus striatum at 66(Micromol/kg) dose; assay type: functional; in short: as §1
# Rattus norvegicus [19] = assay: Effect on in vivo accumulation of 5-HTP was measured in rat limbic system at 66(Micromol/kg) dose; assay type: functional; in short: as §1
# Rattus norvegicus [20] = assay: Effect on in vivo accumulation of […] was measured in rat corpus striatum at 59(Micromol/kg) dose; assay type: functional; in short: as §1
# Rattus norvegicus [21] = assay: Effect on in vivo accumulation of 5-HTP was measured in rat corpus striatum at 59(umol/kg) dose; assay type: functional; in short: as §1
# Rattus norvegicus [22] = assay: Effect on in vivo accumulation of dopamine(DA) was measured in rat limbic system at 59(Micromol/kg) dose; assay type: functional; in short: as §2
# Rattus norvegicus [23] = assay: Effect on in vivo accumulation of 5-HTP was measured in rat limbic system at 59(Micromol/kg) dose; assay type: functional; in short: as §1
# Rattus norvegicus [24] = assay: Effect on in vivo accumulation of DOPA was measured in rat limbic system at 59(Micromol/kg) dose; assay type: functional; in short: as §1
# Rattus norvegicus [25] = assay: Effect on in vivo accumulation of DOPA was measured in rat corpus striatum at 59(Micromol/kg) dose; assay type: functional; in short: as §1
# [26] = biological target: T1, 5-hydroxytryptamine receptor 1A; assay: as §3; in short: as §4
# [27] = biological target: T1, 5-hydroxytryptamine receptor 1A; assay: Inhibitory activity tested in vitro at 5-hydroxytryptamine 1A receptor binding site in rat; in short: as §4
# Rattus norvegicus [28] = assay: Effect on in vivo accumulation of 5-HTP was measured in rat limbic system at 5.9 (umol/kg) dose; assay type: functional; in short: as §1
# Rattus norvegicus [29] = assay: Effect on in vivo accumulation of dopamine(DA) was measured in rat limbic system at 5.9 (umol/kg) dose; assay type: functional; in short: as §2
# Rattus norvegicus [30] = assay: Effect on in vivo accumulation of DOPA was measured in rat corpus striatum at 5.9 (umol/kg) dose; assay type: functional; in short: as §1
# Rattus norvegicus [31] = assay: Effect on in vivo accumulation of DOPA was measured in rat limbic system at 5.9 (umol/kg) dose; assay type: functional; in short: as §1
# Rattus norvegicus [32] = assay: Effect on in vivo accumulation of […] was measured in rat corpus striatum at 5.9 (umol/kg) dose; assay type: functional; in short: as §1
# Rattus norvegicus [33] = assay: Effect on in vivo accumulation of 5-HTP was measured in rat corpus striatum at 5.9(umol/kg) dose; assay type: functional; in short: as §1
smiles,measurement,setting,value
CCCN(CCC)[C@H]1Cc2c(cccc2OC)C[C@@H]1C (racemic),Activity,Rattus norvegicus [1],5833 ng/g
same,Activity,Rattus norvegicus [2],979 ng/g
same,Activity,Rattus norvegicus [3],1225 ng/g
same,Activity,Rattus norvegicus [4],389 ng/g
same,Activity,Rattus norvegicus [5],<61.3 ng/g
same,Activity,Rattus norvegicus [6],145 ng/g
CCCN(CCC)[C@H]1Cc2c(O)cccc2C[C@H]1C (racemic) [listing 1 of 2 here],Activity,Rattus norvegicus [7],<678 ng/g
same,Activity,Rattus norvegicus [8],<57.8 ng/g
same,IC50,[9],774 nM
same,Activity,Rattus norvegicus [10],436 ng/g
same,Activity,Rattus norvegicus [11],1059 ng/g
same,Activity,Rattus norvegicus [12],<2935 ng/g
same,Activity,Rattus norvegicus [13],138 ng/g
CCCN(CCC)[C@H]1Cc2c(cccc2OC)C[C@H]1C (racemic),Activity,Rattus norvegicus [1],6465 ng/g
same,Activity,Rattus norvegicus [2],1078 ng/g
same,Activity,Rattus norvegicus [3],1342 ng/g
same,Activity,Rattus norvegicus [4],414 ng/g
same,Activity,Rattus norvegicus [5],88.8 ng/g
same,Activity,Rattus norvegicus [6],141 ng/g
CCCN(CCC)[C@H]1Cc2c(O)cccc2CC1(C)C (racemic),Activity,Rattus norvegicus [1],5417 ng/g
same,Activity,Rattus norvegicus [2],982 ng/g
same,Activity,Rattus norvegicus [3],1125 ng/g
same,Activity,Rattus norvegicus [4],362 ng/g
same,Activity,Rattus norvegicus [5],90 ng/g
same,Activity,Rattus norvegicus [6],158 ng/g
COc1cccc2c1C[C@H](N)[C@@H](C)C2 (racemic),Activity,Rattus norvegicus [14],<6863 ng/g
same,Activity,Rattus norvegicus [15],90.2 ng/g
same,Activity,Rattus norvegicus [16],356 ng/g
same,Activity,Rattus norvegicus [17],1243 ng/g
same,Activity,Rattus norvegicus [18],<823 ng/g
same,Activity,Rattus norvegicus [19],<106 ng/g
CCCN[C@H]1Cc2c(O)cccc2C[C@@H]1C (racemic),Activity,Rattus norvegicus [20],5877 ng/g
same,Activity,Rattus norvegicus [21],101 ng/g
same,Activity,Rattus norvegicus [22],1215 ng/g
same,Activity,Rattus norvegicus [23],155 ng/g
same,Activity,Rattus norvegicus [24],400 ng/g
same,Activity,Rattus norvegicus [25],1047 ng/g
CCCN[C@H]1Cc2c(O)cccc2C[C@H]1C (racemic),Activity,Rattus norvegicus [20],4530 ng/g
same,Activity,Rattus norvegicus [21],69 ng/g
same,Activity,Rattus norvegicus [22],1058 ng/g
same,Activity,Rattus norvegicus [23],<98.1 ng/g
same,Activity,Rattus norvegicus [24],<283 ng/g
same,Activity,Rattus norvegicus [25],<633 ng/g
CCCN(CCC)[C@H]1Cc2c(O)cccc2C[C@H]1C (racemic) [listing 2 of 2 here],IC50,[26],774 nM
CCCN(CCC)[C@H]1Cc2c(O)cccc2C[C@@H]1C (racemic; form 1),IC50,[26],129 nM
CCCN(CCC)[C@H]1Cc2c(O)cccc2C[C@@H]1C (racemic; form 2),IC50,[26],129 nM
same,Activity,Rattus norvegicus [7],<775 ng/g
same,Activity,Rattus norvegicus [8],<27.1 ng/g
same,Activity,Rattus norvegicus [10],348 ng/g
same,Activity,Rattus norvegicus [11],792 ng/g
same,Activity,Rattus norvegicus [12],<3871 ng/g
same,Activity,Rattus norvegicus [13],<79.3 ng/g
CCCN(CCC)[C@H]1Cc2c(O)cccc2C[C@H]1C (stereo in doubt; (+)),IC50,[27],2420 nM
CCCN(CCC)[C@H]1Cc2c(O)cccc2C[C@@H]1C (stereo in doubt; (+)),IC50,[27],60.5 nM
CCCN[C@H]1Cc2c(O)cccc2C[C@@H]1C (stereo in doubt; (+)-9),Activity,Rattus norvegicus [20],4249 ng/g
same,Activity,Rattus norvegicus [21],<67.4 ng/g
same,Activity,Rattus norvegicus [22],1030 ng/g
same,Activity,Rattus norvegicus [23],125 ng/g
same,Activity,Rattus norvegicus [24],426 ng/g
same,Activity,Rattus norvegicus [25],957 ng/g
CCCN[C@H]1Cc2c(O)cccc2C[C@H]1C (stereo in doubt; (+)-13),Activity,Rattus norvegicus [28],131 ng/g
same,Activity,Rattus norvegicus [20],5133 ng/g
same,Activity,Rattus norvegicus [29],1292 ng/g
same,Activity,Rattus norvegicus [30],1013 ng/g
same,Activity,Rattus norvegicus [21],101 ng/g
same,Activity,Rattus norvegicus [22],1186 ng/g
same,Activity,Rattus norvegicus [23],140 ng/g
same,Activity,Rattus norvegicus [31],365 ng/g
same,Activity,Rattus norvegicus [32],5924 ng/g
same,Activity,Rattus norvegicus [24],<271 ng/g
same,Activity,Rattus norvegicus [25],<525 ng/g
same,Activity,Rattus norvegicus [33],104 ng/g
CCCN(CCC)[C@H]1Cc2c(O)cccc2C[C@H]1C (stereo in doubt; (+)-15),Activity,Rattus norvegicus [7],<609 ng/g
same,Activity,Rattus norvegicus [8],115 ng/g
same,Activity,Rattus norvegicus [10],<507 ng/g
same,Activity,Rattus norvegicus [11],1157 ng/g
same,Activity,Rattus norvegicus [12],<2758 ng/g
same,IC50,[27],2420 nM
same,Activity,Rattus norvegicus [13],197 ng/g
CCCN(CCC)[C@H]1Cc2c(O)cccc2C[C@H]1C (stereo in doubt; (-)),IC50,[27],486 nM
CCCN(CCC)[C@H]1Cc2c(O)cccc2C[C@@H]1C (stereo in doubt; (-)),IC50,[27],1680 nM
CCCN[C@H]1Cc2c(O)cccc2C[C@@H]1C (stereo in doubt; (-)-9),Activity,Rattus norvegicus [20],5588 ng/g
same,Activity,Rattus norvegicus [21],105 ng/g
same,Activity,Rattus norvegicus [22],975 ng/g
same,Activity,Rattus norvegicus [23],169 ng/g
same,Activity,Rattus norvegicus [24],<340 ng/g
same,Activity,Rattus norvegicus [25],978 ng/g
CCCN[C@H]1Cc2c(O)cccc2C[C@H]1C (stereo in doubt; (-)-13),Activity,Rattus norvegicus [20],5365 ng/g
same,Activity,Rattus norvegicus [21],103 ng/g
same,Activity,Rattus norvegicus [22],1148 ng/g
same,Activity,Rattus norvegicus [23],151 ng/g
same,Activity,Rattus norvegicus [24],365 ng/g
same,Activity,Rattus norvegicus [25],932 ng/g

# — ChEMBL document CHEMBL1124127, “Central dopaminergic and 5-hydroxytryptaminergic effects of C3-methylated derivatives of 8-hydroxy-2-(di-n-propylamino)tetralin” (J Med Chem, 1988)
